# Data: ChEMBL document CHEMBL5532751, “Identification of chalcone analogues as anti-inflammatory agents through the regulation of NF-κB and JNK activation” (RSC Med Chem, 2024)
# Calls of active or inactive are those of the source. The calls are words filed in the database; no cut-off is given here.
# How the values were obtained:
# [1] = test system: RAW264.7; experiment: Antiinflammatory activity in LPS-induced mouse RAW264.7 cells assessed as decrease in iNOS protein level at 10 to 40 uM preincubated for 2 hrs followed by LPS stimulation for 24 hrs by Western blot analysis; type: functional, cell-based; details: dose 10-40 µM, time 26.0 hrs
# Method in brief: (§1)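 RAW264.7 cells given compound at 10, 20 or 40 μM, then LPS (1 μg mL−1). Lysis in 1% Triton X-100 buffer with phosphatase and protease inhibitors, 30 min on ice. Protein quantified by BCA, run on 10% SDS-PAGE, transferred to PVDF. Primary antibody overnight at 4 °C, HRP secondary 2 h at room temperature, ECL detection. β-Actin as loading control. Mean ± SD, n = 3.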
# [2] = test system: RAW264.7; experiment: Antiinflammatory activity in LPS-induced mouse RAW264.7 cells assessed as inhibition of IL-6 release preincubated for 2 hrs followed by LPS stimulation for 24 hrs by ELISA method; type: functional, cell-based; details: for Activity: dose 2.5-40 µM, time 26.0 hrs
# Method in brief: (§2)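 RAW264.7 macrophages pretreated 2 h with compound at 2.5, 5, 10, 20 and 40 μM, then LPS 1 μg mL−1 for 24 h. Cytokine in supernatant measured with commercial ELISA kits per the manufacturers' protocols. IC50 derived from the dose series. Mean ± SD.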
# [3] = test system: RAW264.7; experiment: Antiinflammatory activity in LPS-induced mouse RAW264.7 cells assessed as inhibition of TNF-alpha release preincubated for 2 hrs followed by LPS stimulation for 24 hrs by ELISA method; type: functional, cell-based; details: for Activity: dose 2.5-40 µM, time 26.0 hrs; method in brief: as §2
# [4] = test system: RAW264.7; experiment: Antiinflammatory activity in LPS-induced mouse RAW264.7 cells assessed as inhibition of iNOS activity preincubated for 2 hrs followed by LPS stimulation for 24 hrs by ELISA method; type: functional, cell-based
# [5] = test system: RAW264.7; experiment: Inhibition of NF-kB signaling activation in LPS-induced mouse RAW264.7 cells assessed as downregulation of p65 phosphorylation preincubated for 2 hrs followed by LPS addition for 2 hrs by Western blot analysis; type: cell-based; details: dose 10-40 µM, time 4.0 hrs
# Method in brief: (§3)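 RAW264.7 macrophages pretreated 2 h with vehicle (DMSO) or compound at 10, 20 or 40 μM, then LPS 1 μg mL−1 for 2 h. p-p65 and p-JNK detected by Western blot, normalized to β-actin and to total p65 or JNK. Optical density expressed as % of control; mean ± SEM of at least three independent experiments.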
# [6] = test system: RAW264.7; experiment: Antiinflammatory activity in LPS-induced mouse RAW264.7 cells assessed as inhibition of IL-1beta release preincubated for 2 hrs followed by LPS stimulation for 24 hrs by ELISA method; type: functional, cell-based; details: for Activity: dose 2.5-40 µM, time 26.0 hrs; method in brief: as §2
# [7] = test system: RAW264.7; experiment: Antiinflammatory activity in LPS-induced mouse RAW264.7 cells assessed as inhibition of PGE2 production preincubated for 2 hrs followed by LPS stimulation for 24 hrs by ELISA method; type: functional, cell-based
# [8] = test system: RAW264.7; experiment: Cytotoxicity against mouse RAW264.7 cells assessed as cell survival at 20 uM incubated for 4 hrs by CCK-8 method; type: toxicity, cell-based; details: raw264.7, 4 h
# Method in brief: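 RAW 264.7 cells seeded at 20 000 per well, grown 24 h at 37 °C, exposed to compound for 4 h. CCK-8 (WST-8) reagent then added for 50 min at 37 °C, absorbance read at 450 nm. Survival = (test − blank)/(untreated medium control − blank) × 100%, blank being medium without cells.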
# [9] = test system: RAW264.7; experiment: Antiinflammatory activity in LPS-induced mouse RAW264.7 cells assessed as downregulation of TNF-alpha mRNA expression level preincubated for 2 hrs followed by LPS stimulation for 6 hrs by RT-qPCR analysis; type: functional, cell-based; details: dose 5-20 µM, time 8.0 hrs
# Method in brief: (§4)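 RAW264.7 cells pretreated 2 h with compound at 5, 10 or 20 μM or vehicle, then LPS 1 μg mL−1 for 6 h. Total RNA extracted and target mRNAs quantified by RT-qPCR, normalized to β-actin mRNA. Mean ± SD of three independent experiments.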
# [10] = test system: RAW264.7; experiment: Antiinflammatory activity in LPS-induced mouse RAW264.7 cells assessed as downregulation of iNOS mRNA expression level preincubated for 2 hrs followed by LPS stimulation for 6 hrs by RT-qPCR analysis; type: functional, cell-based; details: dose 5-20 µM, time 8.0 hrs; method in brief: as §4
# [11] = test system: RAW264.7; experiment: Antiinflammatory activity in LPS-induced mouse RAW264.7 cells assessed as decrease in COX-2 protein level at 10 to 40 uM preincubated for 2 hrs followed by LPS stimulation for 24 hrs by Western blot analysis; type: functional, cell-based; details: dose 10-40 µM, time 26.0 hrs; method in brief: as §1
# [12] = test system: RAW264.7; experiment: Inhibition of JNK signaling activation in LPS-induced mouse RAW264.7 cells assessed as downregulation of JNK phosphorylation preincubated for 2 hrs followed by LPS addition for 2 hrs by Western blot analysis; type: cell-based; details: dose 10-40 µM, time 4.0 hrs; method in brief: as §3
# [13] = test system: RAW264.7; experiment: Antiinflammatory activity in LPS-induced mouse RAW264.7 cells assessed as downregulation of IL-1beta mRNA expression level preincubated for 2 hrs followed by LPS stimulation for 6 hrs by RT-qPCR analysis; type: functional, cell-based; details: dose 5-20 µM, time 8.0 hrs; method in brief: as §4
# [14] = test system: RAW264.7; experiment: Antiinflammatory activity in LPS-induced mouse RAW264.7 cells assessed as downregulation of COX-2 mRNA expression level preincubated for 2 hrs followed by LPS stimulation for 6 hrs by RT-qPCR analysis; type: functional, cell-based; details: dose 5-20 µM, time 8.0 hrs; method in brief: as §4
# [15] = test system: RAW264.7; experiment: Antiinflammatory activity in LPS-induced mouse RAW264.7 cells assessed as downregulation of IL-6 mRNA expression level preincubated for 2 hrs followed by LPS stimulation for 6 hrs by RT-qPCR analysis; type: functional, cell-based; details: dose 5-20 µM, time 8.0 hrs; method in brief: as §4
# [16] = test system: RAW264.7; experiment: Antiinflammatory activity in LPS-induced mouse RAW264.7 cells assessed as inhibition of NO production at 20 uM preincubated for 2 hrs followed by LPS stimulation for 24 hrs by Griess reagent based assay; type: functional, cell-based; details: time 26.0 hrs
# Method in brief: (§5)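 Cells at 100 000 per well, grown 36 h in DMEM with 10% heat-inactivated FBS at 37 °C, 5% CO2. Pretreated 2 h with compound (20 μM in the screen), then LPS 1 μg mL−1 for 24 h. Supernatant mixed with Griess reagent, absorbance read at 540 nm, nitrite read from a sodium nitrite standard curve. Expressed as % of LPS control; ≥3 independent experiments, each in triplicate.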
# [17] = test system: RAW264.7; experiment: Antiinflammatory activity in LPS-induced mouse RAW264.7 cells assessed as inhibition of NO production preincubated for 2 hrs followed by LPS stimulation for 24 hrs by Griess reagent based assay; type: functional, cell-based; method in brief: as §5
# [18] = test system: RAW264.7; experiment: Antiinflammatory activity in LPS-induced mouse RAW264.7 cells assessed as reduction in NO production at 20 uM preincubated for 2 hrs followed by LPS stimulation for 24 hrs by Griess reagent based assay; type: functional, cell-based; details: time 26.0 hrs; method in brief: as §5
# [19] = test system: RAW264.7; experiment: Inhibition of ROS production in LPS-induced mouse RAW264.7 cells preincubated for 2 hrs followed by LPS stimulation for 24 hrs by Real-time single cell multi-mode analyzer; type: functional, cell-based; details: dose 10-40 µM, time 26.0 hrs
# Method in brief: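 Cells on confocal dishes at 100 000 per well for 36 h, pretreated 2 h with compound at 10, 20 or 40 μM, then LPS 1 μg mL−1 for 24 h. Loaded with 50 μM H2DCFDA in PBS for 30 min in the dark. ROS read per cell on a real-time single-cell multi-mode analyzer. Mean ± SD.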
IC50 [2] [µM],IC50 [3] [µM],IC50 [4] [µM],IC50 [6] [µM],IC50 [7] [µM],SMILES,Activity [1],Activity [2],Activity [3],inhibition [5],Activity [6],Activity [8],Activity [9],Activity [10],Activity [11],inhibition [12],Activity [13],Activity [14],Activity [15],Activity [16],further results
2.1,7.9,4.6,12.3,4,COc1ccc(C(=O)/C=C/c2cc(OC)c(OC)c(OC)c2)cc1OC,Active,Dose-Dependent Effect,Dose-Dependent Effect,Dose-Dependent Effect,Dose-Dependent Effect,Non-Toxic,Dose-Dependent Effect,Dose-Dependent Effect,Active,Dose-Dependent Effect,Dose-Dependent Effect,Dose-Dependent Effect,Dose-Dependent Effect,–,–
–,–,–,–,–,COc1ccc(CCC(=O)c2ccc(O)cc2)c(OC)c1,–,–,–,–,–,–,–,–,–,–,–,–,–,–,inhibition [16]: inactive
8.4,7.1,11.9,10,9.5,COc1ccc(/C=C/C(=O)c2cc(OC)c(OC)c(OC)c2)cc1OC,Active,Dose-Dependent Effect,Dose-Dependent Effect,Dose-Dependent Effect,Dose-Dependent Effect,Non-Toxic,Dose-Dependent Effect,Dose-Dependent Effect,Active,Dose-Dependent Effect,Dose-Dependent Effect,Dose-Dependent Effect,Dose-Dependent Effect,–,"IC50 [17]: 7.6 µM; Activity ([17]; dose 2.5-40 µM, time 26.0 hrs): Dose-Dependent Effect; Activity [18]: Active; inhibition [19]: Dose-Dependent Effect"
–,–,–,–,–,COc1cc(CCC(=O)c2ccc(F)c(C)c2)cc(OC)c1OC,–,–,–,–,–,–,–,–,–,–,–,–,–,inactive,–
–,–,–,–,–,COc1ccc(C(=O)CCc2ccc(OC)c(OC)c2)cc1,–,–,–,–,–,–,–,–,–,–,–,–,–,inactive,–
